PABP FP inh – PABP poly(A) RNA binding inhibitors, primary screen, biochemical, fluorescence polarization, uHTS | Polyadenylate-binding protein 1 (Homo sapiens), P11940 | inhibition, % at 35 µM | 290,000 compounds, 1% hits | AID 2014, 2009;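 note: calls also rest on retests at 20 µM and on dose response follow-up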
Target sequence (P11940 whole entry, looked up): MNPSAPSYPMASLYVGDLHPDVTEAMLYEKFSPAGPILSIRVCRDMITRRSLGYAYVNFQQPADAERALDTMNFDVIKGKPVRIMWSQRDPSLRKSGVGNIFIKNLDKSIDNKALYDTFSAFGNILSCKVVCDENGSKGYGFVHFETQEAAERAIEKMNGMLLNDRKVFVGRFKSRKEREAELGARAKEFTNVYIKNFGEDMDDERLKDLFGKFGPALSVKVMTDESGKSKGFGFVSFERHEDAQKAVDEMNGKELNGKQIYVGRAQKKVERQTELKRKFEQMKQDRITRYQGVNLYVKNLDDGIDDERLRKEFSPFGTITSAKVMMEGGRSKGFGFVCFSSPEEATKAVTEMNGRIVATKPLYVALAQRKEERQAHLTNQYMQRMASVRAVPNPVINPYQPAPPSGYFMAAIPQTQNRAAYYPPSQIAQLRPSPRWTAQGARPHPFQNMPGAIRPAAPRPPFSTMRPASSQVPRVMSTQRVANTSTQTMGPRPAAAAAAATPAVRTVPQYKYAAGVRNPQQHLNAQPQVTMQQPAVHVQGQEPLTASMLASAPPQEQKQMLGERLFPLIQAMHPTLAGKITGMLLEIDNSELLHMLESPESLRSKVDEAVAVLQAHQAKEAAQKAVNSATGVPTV
DNA FID counter – compounds displacing fluorescent DNA intercalator, primary screen, artefact control for HCV NS3 helicase inhibitor project, biochemical, FID fluorescence; DNA fluorescent intercalator displacement; inhibition, % at 7.9 µM; 290,000 compounds, 0.17% hits; AID 1845, 2009; in the data active = inhibition above about 37%;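 note: higher means more ethidium bromide displaced from hairpin DNA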
eIF4H FP inh – human eIF4H binding inhibitors, primary screen, translation initiation inhibitor project, biochemical, uHTS, fluorescence polarization | 290,000 compounds, 0.94% hits | eIF4H fluorescence polarization binding assay | inhibition, % at 35 µM | AID 2012, 2009 | Eukaryotic translation initiation factor 4H (Homo sapiens), Q15056;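 note: calls also rest on retests at 20 µM and on dose response follow-up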
PABP1 MLLE inh – inhibitors of PABP1 MLLE–PAM2 peptide binding, primary screen, biochemical, fluorescence polarization, FITC-PAM2, GST-MLLE; Polyadenylate-binding protein 1 (Homo sapiens), P11940; inhibition, % at 20 µM; 360,000 compounds, 0.36% hits; in the data active = inhibition above about 35%, passing the limit was not always enough
HCV core dimer – inhibitors of HCV core protein dimerization, primary screen, biochemical, TR-FRET, high-throughput | AID 1899, 2009 | TR-FRET GST/Flag-core106 dimerization, 1536-well | 300,000 compounds, 0.33% hits | inhibition, % at 5 µM;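 active = inhibition above the mean of all tested compounds plus 3 SD, set per screening campaign, cut at about 45% in these data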
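Assay system: Tagged HCV core106 pair (GST and Flag) | Buffer or medium: KF-containing HEPES buffer, pH 7.45, DTT, CHAPS, BSA | Also added: Eu donor and XL665 acceptor anti-tag antibodies | Dosing: One concentration, 5 µM, in 0.5% DMSO | Timing: 4 h at 22.5 °C | Technique: TR-FRET 671 and 617 nm emission | Repeats: Singlicate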
NS3 helicase inh – inhibitors of HCV NS3 helicase, primary screen, biochemical, Cy5 molecular beacon fluorescence. NS3 helicase DNA unwinding. inhibition, % at 10.9 µM. 290,000 compounds, 0.56% hits;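 active = inhibition above the mean of all tested compounds plus 3 SD, set per campaign, cut at about 35% in these data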
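Measured by: Cy5 fluorescence, 0 and 60 min reads / Assay system: NS3 helicase fragment of HCV / Control set: low DMSO, high thioflavine S at 110 µM / Times: 1 h reaction at 25 °C, ATP-initiated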
Large screens that a line does not name were inactive. Only some compounds are listed: those with a hit (about 2% of all), similar ones and a draw of the others. Unless noted, the rule behind the calls is not given here.

O=S(=O)(Nc1ccccc1)c1cccc2nsnc12	eIF4H FP inh 71
CC1=CC(=O)C=CC1=Nc1ccc(N(C)C)cc1	PABP1 MLLE inh 50.7 (no result: PABP FP inh, DNA FID counter, eIF4H FP inh, HCV core dimer, NS3 helicase inh)
Cc1cc(C(=O)CSc2nc3ccccc3[nH]2)c(C)n1Cc1ccco1	PABP FP inh active, eIF4H FP inh 87
Cc1ccc(C(N)=S)c(C)c1	PABP1 MLLE inh 40 (no result: PABP FP inh, eIF4H FP inh)
C=C(c1ccccc1)c1ccccc1N	none (no result: PABP FP inh, DNA FID counter, eIF4H FP inh, NS3 helicase inh)
N#Cc1nc(-c2ccco2)oc1N1CCN(c2ccccc2)CC1	none
CC(c1ccccc1)N1C(=O)c2ccc(C(=O)Nc3ccccc3C(=O)O)cc2C1=O (stereo unspecified)	DNA FID counter 43
O=C(O)c1ccc(CSc2n[nH]c(-c3ccco3)n2)cc1	PABP FP inh 79, eIF4H FP inh 77, NS3 helicase inh 36
COc1ccc(-c2cnc(C(O)c3ccc(CN4CCCCC4)cc3)[nH]2)cc1 (stereo unspecified)	none (no result: PABP FP inh, DNA FID counter, eIF4H FP inh, HCV core dimer, NS3 helicase inh)
Cc1cccc(C2Nc3cccc4cccc(c34)N2)c1	eIF4H FP inh 53
COCCn1c(=S)[nH]c2sc3c(c2c1=O)CCC(C)C3 (stereo unspecified)	none
CCN1CCN(Cc2ccc(NC(=O)c3cc(NC(=O)c4cc(C)on4)cc(OC)c3)cc2C(F)(F)F)CC1	DNA FID counter 41.6
CCN(CC)CCN(C(=O)c1ccc(C(=O)c2ccccc2)cc1)c1nc2cc3c(cc2s1)OCO3	none
Cn1cccc1CC(=O)NNC(=S)Nc1ccc(Cl)cc1Cl	PABP FP inh active, eIF4H FP inh 57.6
Cc1ccc(NC(=O)C2(C)CCN2C(=O)Cc2cc(F)ccc2F)cc1 (stereo unspecified)	none (no result: PABP FP inh, DNA FID counter, eIF4H FP inh, HCV core dimer, NS3 helicase inh)
Nc1ccc2nc(-c3ccccc3)c(-c3ccccc3)nc2c1	eIF4H FP inh 69.6
CCN1CCN(C(=S)Nc2ccc3nc(N4CCN(CC)CC4)cc(C)c3c2)CC1	DNA FID counter 46.4
O=C(O)C1Nc2c(cccc2C(F)(F)F)C2C=CCC12 (stereo unspecified)	PABP FP inh 61.4, eIF4H FP inh 80.1 (no result: PABP1 MLLE inh, HCV core dimer)
O=C(c1cnn(C(=O)CN2CCCC2=O)c1)c1ccccc1O	none (no result: PABP FP inh, DNA FID counter, eIF4H FP inh, HCV core dimer, NS3 helicase inh)
CCCCCc1ccc(OCCCC[n+]2ccccc2)c(CCCCC)c1	none
COc1ccc(C2=CC3=C(Br)C(=O)C(C)(O)C(=O)C3=CO2)cc1 (stereo unspecified)	PABP FP inh 56 (no result: DNA FID counter, NS3 helicase inh)
O=C(Cc1n[nH]c(=O)c2ccccc12)NCc1ccccc1	none
Nc1ccc(S(=O)(=O)Nc2cnc3ccccc3n2)cc1	none
CCOc1ccc(NC(=O)c2cccc(-n3cccc3)c2)cc1S(=O)(=O)N1CCOCC1	none (no result: PABP FP inh, DNA FID counter, eIF4H FP inh, HCV core dimer, NS3 helicase inh)
O=C(CSc1nnc(Nc2ccccc2F)s1)NCc1ccco1	none (no result: HCV core dimer)
O=C(Nc1ccccc1Cl)C(Cl)C(=O)c1ccccc1 (stereo unspecified)	eIF4H FP inh 8.0 (no result: HCV core dimer)
CN1c2ccccc2C(O)=C(C(=S)Nc2ccc(F)c(Cl)c2)S1(=O)=O	PABP1 MLLE inh 47.7
Nc1cc(Cl)ccc1Oc1ccc(Cl)cc1	none
C=C(C)C(=O)Nc1cccc(C2=NOC3(C2)C[C@H](C(N)=O)N(C(=O)c2ccccc2C(=O)c2ccccc2)C3)c1 (stereo partly specified)	PABP FP inh 58, eIF4H FP inh 98 (no result: DNA FID counter, NS3 helicase inh)
CCCOC(=O)/C=C/c1c(C)[nH]c(=O)[nH]c1=O	none
N#Cc1c(-c2ccco2)cc(-c2cccnc2)nc1N	PABP FP inh 110.5, eIF4H FP inh 95.9
Cn1cc(S(=O)(=O)NC[C@H]2O[C@@H](n3cnc4c(N)ncnc43)[C@H](O)[C@@H]2O)cn1	none (no result: PABP FP inh, DNA FID counter, eIF4H FP inh, HCV core dimer, NS3 helicase inh)
CC(C)C(=O)Nc1ncc(C(F)(F)F)cc1Cl	none
CCN(CC)S(=O)(=O)c1cccc(-c2nnc(SCC(=O)c3cc(C)n(C)c3C)o2)c1	PABP FP inh 125
